These results are taken from ChEMBL document CHEMBL5352477, “Isoform selectivities of novel 4-hydroxycoumarin imines as inhibitors of myosin II” (Eur J Med Chem, 2023).

Molecules are shown by their SMILES. Activity calls are given as the source filed them. The calls are words filed in the database; no cut-off is given here.

The subject of series [1] is COS-7. Nature of the series: Inhibition of Non-muscle myosin IIB in African green monkey COS-7 cells assessed as inhibition of cytokinesis by measuring increase in nuclei to cell ratio (N/C) at 40 uM incubated for 24 hrs by fluorescein-diacetate, Hoechst 33342 and propidium iodide staining based fluorescence microscopy relative to control. The following applies: Chlorocebus aethiops. In outline:
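COS-7 cells (4,000/well) preincubated 24 h at 37 °C in 5% CO2, then exposed 24 h to 40 μM compound, final 1% DMSO. Media and 1% DMSO served as negative controls; para-aminoblebbistatin 20 μM and blebbistatin 10 μM as positive controls. Stained 10 min with FDA 6 μM, Hoechst 33342 10 μM and PI 4 μM, then imaged; N/C counted excluding PI-positive nuclei. Triplicate wells, ≥2 experiments, ≥600 cells per well.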

For series [2], the system named is COS-7. Nature of the series: Cytotoxicity against Green monkey COS-7 cells assessed as reduction in cell viability incubated for 24 hrs by MTT assay. It is filed as toxicity, cell-based. To be noted: chlorocebus aethiops, cos-7, 24 h. In outline: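 COS-7 cells seeded at 2.5 × 10^4 per well, grown 24 h at 37 °C in 5% CO2, then treated 24 h with 20, 40, 100 or 200 μM compound in media with 1% DMSO (4 wells each). MTT 1.2 mM in PBS for 2 h in the dark, lysis in 0.1% NP-40/isopropanol with HCl, A564 read; CC50 and CC90 taken as concentrations giving 50% and 90% loss of viability.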
In general terms: Tetrazolium assays rely on reduction of a dye to a coloured formazan, in cell work by metabolically active cells.

The nature of series [3]: Inhibition of full length bovine Myosin-2 cardiac muscle isoform from left ventricle ATPase activity assessed as reduction in steady-state rabbit F-actin-activated Mg2+ ATPase activity incubated for 6 to 24 mins in presence of ATPase buffer at 7.0 containing Mgcl2 and ATP by fluorescence-based assay. Details: species or system Bos taurus, Heart left ventricle.
Series [4] in a line: Kinetic solubility of the compound in 2.5% DMSO/PBS at pH 7.4 incubated for 1 hrs by nephelometry. Type of series: physicochemical. The following applies: buffer, pH 7.4, 1 h. A digest of the protocol: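 DMSO stock (20 mM) added to PBS pH 7.4, then serially diluted in quadruplicate at a constant 2.5% DMSO. Plates shaken 2 min, incubated 1 h at 37 °C, shaken 3 min, and turbidity read by nephelometry; average blank subtracted.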

A short description of series [5]: Inhibition of full length chicken phosphorylated myosin 2 smooth muscle isoform derived from gizzard ATPase activity assessed as reduction in steady-state rabbit F-actin-activated Mg2+ ATPase activity incubated for 6 to 24 mins in presence of ATPase buffer at 7.0 containing Mgcl2 and ATP by fluorescence-based assay. Type of series: tissue-based, Gallus gallus.
The nature of series [6]: Inhibition of full length rabbit myosin 2 skeletal muscle isoform derived from Psoas muscle ATPase activity assessed as reduction in steady-state rabbit F-actin-activated Mg2+ ATPase activity incubated for 6 to 24 mins in presence of ATPase buffer at 7.0 containing Mgcl2 and ATP by fluorescence-based assay. Type of series: tissue-based, Oryctolagus cuniculus.
Series [7] is described as follows: Selectivity index, ratio of IC50 for inhibition of full length bovine cardiac muscle myosin II ATPase activity to IC50 for inhibition of full length rabbit skeletal muscle myosin II ATPase activity.
The nature of series [8]: Hydrolytic stability of the compound ATPase assay buffer at pH 7 containing Mgcl2 and ATP assessed as half life by UV-visible spectrophotometry. It is filed as physicochemical. In outline: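 Compound diluted from 20 mM DMSO stock to 8 μM final (2% DMSO) in ATPase buffer: 10 mM MOPS pH 7.0, 50 mM NaCl, 0.1 mM EGTA, 5 mM MgCl2, 2 mM ATP, 1 mM DTT. Kept sealed at 30 °C; UV-vis spectrum (0.5 nm steps, 1 cm quartz) recorded at start and every 24 h against fresh reference solutions.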

As for `CCOCCC/N=C(\C)c1c(O)c2ccccc2oc1=O`, in the series with COS-7 [1], the inhibition result was “inactive”. Also, the CC10 with COS-7 [2] is 53 µM. Besides, the CC50 (commonly the concentration giving 50% cytotoxicity) in the series with COS-7 [2] amounted to 980 µM. In addition, the IC50 (usually the concentration needed to halve the response being measured) in series [3] is 8.1 µM; in series [5], at least 100 µM; in series [6], 2.5 µM. The Kinetic_solubility in series [4] was above 1250 µM. Also, in series [7], the Ratio IC50 is 3.2.

With `C/C(=N\Cc1ccccc1)c1c(O)c2ccccc2oc1=O`, the inhibition entry in the series with COS-7 [1] is “inactive”. Further, the t1/2 in series [8] is above 140 h. Moreover, in series [5], the IC50 was at least 100 µM.

Turning to `O=c1oc2ccccc2c(O)c1/C=N/Cc1ccccc1`, the inhibition result in the series on COS-7 [1] is “inactive”. In addition, the IC50 in series [3], in series [5] and in series [6] was at least 100 µM in each case. Also, in series [8], the t1/2 came out at 60 h.
